Reference: ChEMBL document CHEMBL1154977, “Antiproliferative activity of novel benzo[b][1,6]naphthyridines in human solid tumor cell lines” (Bioorg Med Chem Lett, 2010)

Experiments:
[1] = test system: Ishikawa; test: Growth inhibition of human Ishikawa cells after 48 hrs by sulforhodamine B assay; type: functional
Summary of the method: (§1)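 Human solid tumor cells were exposed to drug for 48 h. Growth was measured by sulforhodamine B staining, and results were expressed as GI₅₀ (50% growth inhibition).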

[2] = test system: WiDr; test: Growth inhibition of human WiDr cells after 48 hrs by sulforhodamine B assay; type: functional; summary of the method: as §1
[3] = test system: HeLa; test: Growth inhibition of human HeLa cells after 48 hrs by sulforhodamine B assay; type: functional; summary of the method: as §1
[4] = test system: SW1573; test: Growth inhibition of human SW1573 cells after 48 hrs by sulforhodamine B assay; type: functional; settings: SW1573, 48 h; summary of the method: as §1
[5] = test system: T47D; test: Growth inhibition of human T47D cells after 48 hrs by sulforhodamine B assay; type: functional; summary of the method: as §1
[6] = test system: Candida parapsilosis; test: Antifungal activity against Candida parapsilosis ATCC 22019 after 48 hrs by broth microdilution method; type: functional, organism-based; settings: Lodderomyces parapsilosis, ATCC 22019, 48 h
Summary of the method: (§2)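 Candida strains were grown on nutrient agar at 35–37 °C for 24 h and suspended in normal saline at 1.0–5.0 × 10³ cfu mL⁻¹, matched to a 0.5 McFarland standard. Broth microdilution was run in RPMI 1640 buffered with MOPS, with growth and sterility controls. Plates were incubated at 35–37 °C in a moist dark chamber, shaken, and read for optical density at 490 nm after 48 h.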

[7] = test system: Candida albicans; test: Antifungal activity against Candida albicans ATCC 90028 after 48 hrs by broth microdilution method; type: functional, organism-based; settings: ATCC 90028, 48 h; summary of the method: as §2
[8] = test system: Escherichia coli; test: Antibacterial activity against Escherichia coli ATCC 25922 after 24 hrs by broth microdilution method; type: functional, organism-based; settings: ATCC 25922, 24 h
Summary of the method: as §2, with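 “Bacteria” for “Candida strains”, “about 5.0” for “1.0–5.0”, “10⁵” for “10³”, “Mueller Hinton broth” for “RPMI 1640 buffered with MOPS,”, “630” for “490”, “24” for “48”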

[9] = test system: Staphylococcus aureus; test: Antibacterial activity against epidemic methicillin-resistant Staphylococcus aureus 16 after 24 hrs by broth microdilution method; type: functional, organism-based; settings: Staphylococcus aureus, 16, 24 h
Summary of the method: (§3)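 Bacteria grown on nutrient agar at 35–37 °C for 24 h, then suspended in normal saline to approximately 5.0 × 10⁵ cfu mL⁻¹, matched to 0.5 McFarland. Broth microdilution in Mueller Hinton broth with growth and sterility controls. Incubated at 35–37 °C in a moist dark chamber, shaken, and optical density read at 630 nm after 24 h.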

[10] = test system: Klebsiella pneumoniae; test: Antibacterial activity against Klebsiella pneumoniae ATCC 700603 after 24 hrs by broth microdilution method; type: functional, organism-based; settings: ATCC 700603, 24 h
Summary of the method: (§4)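 Bacteria were grown on nutrient agar at 35–37 °C for 24 h and suspended in normal saline at about 5.0 × 10⁵ cfu mL⁻¹, matched to a 0.5 McFarland standard. Broth microdilution was run in Mueller Hinton broth with growth and sterility controls. Plates were incubated at 35–37 °C in a moist dark chamber, shaken, and read for optical density at 630 nm after 24 h.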

[11] = test system: Staphylococcus aureus; test: Antibacterial activity against Staphylococcus aureus NRS 107 after 24 hrs by broth microdilution method; type: functional, organism-based; settings: NRS 107, 24 h; summary of the method: as §3
[12] = test system: Nakaseomyces glabratus; test: Antifungal activity against Candida glabrata ATCC 90030 after 48 hrs by broth microdilution method; type: functional, organism-based; settings: ATCC 90030, 48 h; summary of the method: as §2
[13] = test system: Klebsiella oxytoca; test: Antibacterial activity against Klebsiella oxytoca ATCC 700324 after 24 hrs by broth microdilution method; type: functional, organism-based; settings: ATCC 700324, 24 h
[14] = test system: Pichia kudriavzevii; test: Antifungal activity against Candida krusei ATCC 6258 after 48 hrs by broth microdilution method; type: functional, organism-based; settings: ATCC 6258, 48 h; summary of the method: as §2
[15] = test system: Staphylococcus aureus; test: Antibacterial activity against Staphylococcus aureus ATCC 25923 after 24 hrs by broth microdilution method; type: functional, organism-based; settings: ATCC 25923, 24 h; summary of the method: as §3
[16] = test system: Pseudomonas aeruginosa; test: Antibacterial activity against Pseudomonas aeruginosa ATCC 27853 after 24 hrs by broth microdilution method; type: functional, organism-based; settings: ATCC 27853, 24 h; summary of the method: as §4
[17] = test system: Escherichia coli; test: Antibacterial activity against Escherichia coli ATCC 35218 after 24 hrs by broth microdilution method; type: functional, organism-based; settings: ATCC 35218, 24 h; summary of the method: as §4
[18] = test system: Enterococcus faecalis; test: Antibacterial activity against Enterococcus faecalis ATCC 29212 after 24 hrs by broth microdilution method; type: functional, organism-based; settings: ATCC 29212, 24 h; summary of the method: as §4
[19] = test system: Nakaseomyces nivariensis; test: Antifungal activity against Candida nivariensis 5937-63 after 48 hrs by broth microdilution method; type: functional, organism-based; settings: 5937-63, 48 h; summary of the method: as §2
[20] = test system: Staphylococcus aureus; test: Antibacterial activity against Staphylococcus aureus ATCC 29213 after 24 hrs by broth microdilution method; type: functional, organism-based; settings: ATCC 29213, 24 h; summary of the method: as §3

SMILES	GI50 [1]	GI50 [2]	GI50 [3]	GI50 [4]	GI50 [5]	IC50 [6]	IC50 [7]	IC50 [8]	IC50 [9]	IC50 [10]	IC50 [11]	IC50 [12]	IC50 [13]	IC50 [14]	IC50 [15]	IC50 [16]	IC50 [17]	IC50 [18]	IC50 [19]	IC50 [20]
ClC(Cl)(Cl)C1c2cc3ccccc3nc2C=C(c2ccccc2)N1Cc1ccccc1 (stereo not given)	15 µM	46 µM	27 µM	5.1 µM	71 µM	–	–	–	–	–	–	–	–	–	–	–	–	–	–	–
CCCCN1C(c2ccccc2)=Cc2nc3ccccc3cc2C1C(Cl)(Cl)Cl (stereo not given)	3.1 µM	16 µM	6.1 µM	6.5 µM	15 µM	–	–	–	–	–	–	–	–	–	–	–	–	–	–	–
COC1OC(c2ccccc2)=Cc2nc3ccccc3cc21 (stereo not given)	> 100 µM	> 100 µM	> 100 µM	> 100 µM	> 100 µM	> 100 µM	> 100 µM	> 100 µM	> 100 µM	> 100 µM	> 100 µM	> 100 µM	> 100 µM	> 100 µM	> 100 µM	> 100 µM	> 100 µM	> 100 µM	> 100 µM	29 µM
ClC(Cl)(Cl)C1c2cc3ccccc3nc2C=C(c2ccccc2)N1CCc1ccccc1 (stereo not given)	25 µM	57 µM	38 µM	5.5 µM	60 µM	–	–	–	–	–	–	–	–	–	–	–	–	–	–	–
C=CCN1C(c2ccccc2)=Cc2nc3ccccc3cc2C1C(Cl)(Cl)Cl (stereo not given)	31 µM	42 µM	32 µM	46 µM	48 µM	–	–	–	–	–	–	–	–	–	–	–	–	–	–	–
CCOc1ccc(CCN2C(c3ccccc3)=Cc3nc4ccccc4cc3C2C(Cl)(Cl)Cl)cc1OCC (stereo not given)	4.1 µM	37 µM	5.6 µM	4.3 µM	54 µM	–	–	–	–	–	–	–	–	–	–	–	–	–	–	–
CCOC1OC(c2ccccc2)=Cc2nc3ccccc3cc21 (stereo not given)	> 100 µM	> 100 µM	> 100 µM	> 100 µM	> 100 µM	20 µM	20 µM	20 µM	17 µM	56 µM	24 µM	18 µM	63 µM	4.5 µM	20 µM	22 µM	27 µM	25 µM	16 µM	23 µM
ClC(Cl)(Cl)C1c2cc3ccccc3nc2C=C(c2ccccc2)N1CCN1CCOCC1 (stereo not given)	17 µM	20 µM	6.5 µM	31 µM	26 µM	–	–	–	–	–	–	–	–	–	–	–	–	–	–	–
